As a reminder, the inhibition is how much of the control response was suppressed. Lower therefore signals a response near the control. One may read the inhibition in vivo as the drop in the measured response relative to a control, in per cent. Low readings indicate a weak effect, high ones a strong effect. By Inhibition is commonly meant the share of the control response that was lost under treatment. The half-life is how long it takes for the measured level to halve. High values mean slow decline, low ones rapid decline. A word on the IC50: it is the point on the concentration scale where inhibition reaches its midpoint.

Data set [1] has as its system Rattus norvegicus. Description: Percentage of [51Cr]- secreted in feces was determined by fecal drug-induced bleeding method in rat at 100 mg/kg, bid for 4 days.
Data set [2] addresses T1, Prostaglandin G/H synthase 2 (Homo sapiens) (UniProt P35354).
T1 sequence (whole entry): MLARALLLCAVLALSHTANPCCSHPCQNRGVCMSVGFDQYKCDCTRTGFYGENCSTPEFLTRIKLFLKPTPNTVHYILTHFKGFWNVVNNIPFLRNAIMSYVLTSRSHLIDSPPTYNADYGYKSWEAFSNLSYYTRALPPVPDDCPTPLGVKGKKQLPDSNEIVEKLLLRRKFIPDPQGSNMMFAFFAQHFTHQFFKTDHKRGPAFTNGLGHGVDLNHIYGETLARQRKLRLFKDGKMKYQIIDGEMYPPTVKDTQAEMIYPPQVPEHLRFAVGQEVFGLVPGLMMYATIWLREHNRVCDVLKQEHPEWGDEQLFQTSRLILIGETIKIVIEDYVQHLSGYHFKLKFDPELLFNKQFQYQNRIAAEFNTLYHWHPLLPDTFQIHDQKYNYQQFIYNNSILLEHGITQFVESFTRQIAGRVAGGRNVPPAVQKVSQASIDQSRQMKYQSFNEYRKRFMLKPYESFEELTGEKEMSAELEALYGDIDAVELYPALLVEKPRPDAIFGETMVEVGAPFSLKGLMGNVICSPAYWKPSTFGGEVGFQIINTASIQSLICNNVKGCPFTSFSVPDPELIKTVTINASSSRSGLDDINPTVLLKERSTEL
To be noted: Blood; at 10 µM.

Data set [3] addresses T1, Prostaglandin G/H synthase 2 (Homo sapiens). The settings on record: Blood; at 1 µM.
The subject of data set [4] is Rattus norvegicus. As to the kind of experiment: In vivo anti-inflammatory activity by air pouch model at 1 mg/kg perorally in rat. The class given is functional. To be noted: route oral. Put shortly: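 Rat air pouch: sterile air (20 mL) was injected subcutaneously, with 10 mL refills every 2 days. On day 7, 2 mL of 1% lambda-carrageenan in saline was injected into the pouch. Compound was given orally (suspension in 1% CMC/Tween-80, 10 mL/kg) 0.5 h before carrageenan. At 6 h, exudate was collected and centrifuged, and supernatant PGE2 was measured by ELISA.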

Data set [5] deals with Rattus norvegicus. Description: In vivo analgesic activity of compound was determined by inflammatory hyperalgesia model at 3 mg/kg perorally in rat. In kind it is functional. To be noted: route oral. Summed up:
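Male Sprague–Dawley rats received 1% carrageenan suspension (0.1 mL) into the right hind foot pad. Three hours later, compound (suspended in 1% Tween-80) was given by gavage. After 30 min, a heat stimulus was applied under the inflamed paw and withdrawal latency (s) recorded. The % inhibition of the stimulus-induced latency decrease was calculated relative to the untreated left paw.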

For data set [6], the system named is Rattus norvegicus. Description: In vivo inhibition of contralateral paw swelling after oral treatment for 28 days (1 mg/kg od) was determined by adjuvabt arthritis in rat. In kind it is functional. Summed up:
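Lewis rats (140–170 g, 7 weeks) received 0.5 mg Mycobacterium butyricum in light mineral oil intradermally into the right hind foot pad; controls received incomplete adjuvant. Groups of 10 were dosed orally at 1 mg/kg daily for 28 days, starting on the day of injection. Left hind paw volume was measured plethysmographically at the end and expressed as % inhibition versus controls.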

The subject of data set [7] is Rattus norvegicus. Description: In vivo anti-inflammatory activity determined by rat carrageenan paw edema method at 10 mg/kg perorally. In kind it is functional. To be noted: route oral. In general terms: In the carrageenan paw model, swelling and tenderness develop within hours.
Data set [8] can be described thus: Half life of compound was determined at 1 mg/kg intravenous administration in rat. To be noted: in vivo. The class given is ADME, organism-based. Also on record: dose 1 mg/kg, route intravenous.
Data set [9] has as its target Prostaglandin G/H synthase 1 (Homo sapiens, UniProt P23219). The class given is cell-based, U-937.
The subject of data set [10] is Rattus norvegicus. Description: In vivo anti-inflammatory activity of compound was determined by rat carrageenan paw edema at 10 mg/kg perorally. To be noted: po.
Data set [11] deals with T1, Prostaglandin G/H synthase 2 (Homo sapiens). As to the kind of experiment: In vitro inhibition of Prostaglandin G/H synthase 2 (COX-2)in human whole blood at 1 uM was determined.

Sequence of Prostaglandin G/H synthase 1 (P23219 whole entry): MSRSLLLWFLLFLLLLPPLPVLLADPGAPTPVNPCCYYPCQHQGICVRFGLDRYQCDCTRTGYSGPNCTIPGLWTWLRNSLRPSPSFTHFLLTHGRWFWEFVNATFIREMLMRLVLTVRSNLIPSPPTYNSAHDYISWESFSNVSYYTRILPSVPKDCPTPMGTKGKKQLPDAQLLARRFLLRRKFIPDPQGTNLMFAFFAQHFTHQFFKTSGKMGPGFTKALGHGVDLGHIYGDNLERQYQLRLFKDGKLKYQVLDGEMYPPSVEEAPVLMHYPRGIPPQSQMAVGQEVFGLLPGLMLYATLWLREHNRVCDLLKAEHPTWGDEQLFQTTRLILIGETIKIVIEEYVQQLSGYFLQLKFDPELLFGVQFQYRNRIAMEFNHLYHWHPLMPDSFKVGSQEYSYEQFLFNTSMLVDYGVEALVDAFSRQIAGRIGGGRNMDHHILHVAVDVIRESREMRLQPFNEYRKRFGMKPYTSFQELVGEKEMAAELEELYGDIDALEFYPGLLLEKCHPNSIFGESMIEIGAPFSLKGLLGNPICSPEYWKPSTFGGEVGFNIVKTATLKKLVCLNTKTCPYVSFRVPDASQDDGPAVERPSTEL

As for `CS(=O)(=O)c1ccc(C2=C(c3ccccc3)C(=O)OC2)cc1` [ROFECOXIB], the Cr secretion in the data set on Rattus norvegicus [1] is reported as 0.6%. Also, the figures for the inhibition in data set [2] and in data set [3] were 100% and 84.1%, respectively. The inhibition in vivo at 1 mg/kg in the data set on Rattus norvegicus [4] came to 95.3%. This compound also gave an inhibition in vivo at 3 mg/kg in the data set with Rattus norvegicus [5] of 83.4%. This compound came in with an Inhibition with Rattus norvegicus [6] of 87%. In addition, 10 mg/kg produced 33.3% inhibition in vivo with Rattus norvegicus [7].
Take `CCOc1ccc(-c2c(Cl)ncn2-c2ccc(S(N)(=O)=O)cc2)cc1`: the Cr secretion with Rattus norvegicus [1] is given as 0.5%. The same compound showed a half-life in data set [8] of 2.2 h. This compound also showed an inhibition in vivo at 1 mg/kg with Rattus norvegicus [4] of 98.9%. Moreover, the inhibition in vivo at 3 mg/kg in the data set with Rattus norvegicus [5] was found to be 82.8%. This compound also displayed an Inhibition in the data set with Rattus norvegicus [6] of 97%. Further, the inhibition in vivo at 10 mg/kg with Rattus norvegicus [7] stood at 29.2%. Besides, the IC50 in data set [9] amounted to 2.2 µM.
For `CS(=O)(=O)c1ccc(-n2cnc(Cl)c2-c2ccc(F)cc2)cc1`, the inhibition in [2] turned out to be 100%; in data set [3], 89%. This compound also displayed an inhibition in vivo at 10 mg/kg in the data set with Rattus norvegicus [10] of 41.2%. The compound further gave a half-life in data set [8] of 21 h. Also, the inhibition in vivo at 1 mg/kg in the data set on Rattus norvegicus [4] worked out at 98.1%. Moreover, the IC50 in data set [9] is > 10 µM.
As for `COc1ccc(-c2c(Cl)ncn2-c2ccc(S(N)(=O)=O)cc2)cc1F` [CIMICOXIB], the Cr secretion in the data set with Rattus norvegicus [1] was determined as 0.9%. Moreover, the inhibition in data set [2] and in data set [3] was 100% throughout. Besides, in [8], the half-life is 2.9 h. For the same compound, in the data set with Rattus norvegicus [4], testing at 1 mg/kg gave an inhibition in vivo of 98.2%. This compound yielded an inhibition in vivo at 3 mg/kg in the data set with Rattus norvegicus [5] of 83.4%. Moreover, the Inhibition in the data set on Rattus norvegicus [6] worked out at 93%. This compound returned an inhibition in vivo at 10 mg/kg in the data set on Rattus norvegicus [7] of 31%. In addition, the midpoint of inhibition in data set [9], the IC50, lay at 3.3 µM.
In the data set on Rattus norvegicus [1], `COc1ccc(-c2c(Cl)ncn2-c2ccc(S(C)(=O)=O)cc2)cc1F` returned a Cr secretion of 0.4%. Moreover, the inhibition was determined as 100% in data set [2] and 79% in data set [3]. For the same compound, the half-life in data set [8] is 2.2 h. Further, in the data set with Rattus norvegicus [4], the inhibition in vivo at 1 mg/kg worked out at 89.5%. In the data set on Rattus norvegicus [5], this compound had an inhibition in vivo at 3 mg/kg of 80%. In the data set with Rattus norvegicus [6], this compound showed an Inhibition of 86%. This compound came in with an inhibition in vivo at 10 mg/kg in the data set on Rattus norvegicus [7] of 24.2%. Moreover, the IC50 in data set [9] was > 10 µM.
Regarding `CCN(CC)c1ccc(-c2c(Cl)ncn2-c2ccc(S(C)(=O)=O)cc2)cc1`, the values for the inhibition in [2] and in data set [3] were 100% and 9.7%, respectively. In addition, in the data set on Rattus norvegicus [4], testing at 1 mg/kg gave an inhibition in vivo of 64.1%. Also, in the data set with Rattus norvegicus [5], at 3 mg/kg the inhibition in vivo was 64.1%. Also, the inhibition in vivo at 10 mg/kg in the data set with Rattus norvegicus [7] came to 24.2%. In addition, the IC50 in data set [9] was > 10 µM.
For `COc1cc(-c2c(Cl)ncn2-c2ccc(S(C)(=O)=O)cc2)ccc1F`, the inhibition worked out at 92.6% in [2] and 97.4% in data set [3]. The same compound gave an inhibition in vivo at 1 mg/kg in the data set on Rattus norvegicus [4] of 15.1%. The inhibition in vivo at 3 mg/kg with Rattus norvegicus [5] was 20.4%. Besides, at 10 mg/kg the inhibition in vivo with Rattus norvegicus [7] was 25%. For the same compound, in data set [9], the IC50 is > 10 µM.
For the compound `Cc1ccc(-c2c(Cl)ncn2-c2ccc(S(N)(=O)=O)cc2)cc1`, the inhibition in data set [2] was determined as 100%; in data set [3], 76.1%. In data set [8], this compound gave a half-life of 5.2 h. Also, the inhibition in vivo at 1 mg/kg with Rattus norvegicus [4] turned out to be 62.3%. In the data set with Rattus norvegicus [7], this compound returned an inhibition in vivo at 10 mg/kg of 32.6%. In [9], this compound gave an IC50 of 2.7 µM.
As for `CS(=O)(=O)c1ccc(-n2cnc(Cl)c2-c2ccc3c(c2)OCO3)cc1`, the values for the inhibition in data set [2] and in data set [3] were 100% and 60.5%, respectively. Further, the half-life in data set [8] is 3.5 h. Further, the inhibition in vivo at 3 mg/kg with Rattus norvegicus [5] was determined as 69.9%. For the same compound, the inhibition in vivo at 10 mg/kg in the data set on Rattus norvegicus [7] is 30.6%. In addition, the IC50 in data set [9] is > 10 µM.
In the case of `COc1ccc2c(c1)c(CC(=O)O)c(C)n2C(=O)c1ccc(Cl)cc1` [INDOMETHACIN], the Cr secretion in the data set on Rattus norvegicus [1] is 7.5%. The compound also registered an Inhibition in the data set with Rattus norvegicus [6] of 94%. Besides, 10 mg/kg produced 66.2% inhibition in vivo in the data set on Rattus norvegicus [7].
Consider `CS(=O)(=O)c1ccc(-c2cnc(C#N)n2-c2ccc(F)cc2)cc1`, for which the values for the inhibition in data set [2] and in data set [11] were 100% and 74%, respectively. Further, 1 mg/kg produced 79% inhibition in vivo in the data set on Rattus norvegicus [4]. For the same compound, the inhibition in vivo at 10 mg/kg in the data set on Rattus norvegicus [7] was 28.5%. Further, in [9], the IC50 is > 10 µM.
Consider `CS(=O)(=O)c1ccc(-n2cnc(Cl)c2-c2ccncc2)cc1`, for which the values for the inhibition in data set [2] and in [3] were 82.4% and 54.5%, respectively. Further, the inhibition in vivo at 1 mg/kg in the data set with Rattus norvegicus [4] was 50.2%. In the data set on Rattus norvegicus [5], the inhibition in vivo at 3 mg/kg was 69.4%. This compound also displayed an inhibition in vivo at 10 mg/kg with Rattus norvegicus [7] of 31.7%. Further, the IC50 in data set [9] is > 10 µM.
Turning to `Cc1ccc(-c2cc(C(F)(F)F)nn2-c2ccc(S(N)(=O)=O)cc2)cc1` [CELECOXIB], in the data set on Rattus norvegicus [1], the Cr secretion is given as 0.7%. In the data set with Rattus norvegicus [4], this compound registered an inhibition in vivo at 1 mg/kg of 93.4%. This compound also registered an inhibition in vivo at 3 mg/kg with Rattus norvegicus [5] of 86.7%. Also, the Inhibition in the data set on Rattus norvegicus [6] was found to be 89%. The compound further showed an inhibition in vivo at 10 mg/kg with Rattus norvegicus [7] of 35.7%.
In the case of `COc1ccc(-c2c(Cl)ncn2-c2ccc(S(C)(=O)=O)cc2)cc1Cl`, the values for the inhibition in [2] and in data set [3] were 100% and 84.1%, respectively. The half-life in [8] is 3.6 h. Also, at 1 mg/kg the inhibition in vivo with Rattus norvegicus [4] was 71.1%. The compound further gave an inhibition in vivo at 3 mg/kg in the data set with Rattus norvegicus [5] of 66.6%. At 10 mg/kg the inhibition in vivo in the data set on Rattus norvegicus [7] was 31.4%. The IC50 in data set [9] is > 10 µM.
Consider `COc1cc(-c2c(Cl)ncn2-c2ccc(S(N)(=O)=O)cc2)ccc1F`, for which the inhibition in data set [2] is 79.3%. This compound also showed a half-life in data set [8] of 3.8 h. Moreover, the inhibition in vivo at 1 mg/kg with Rattus norvegicus [4] stood at 58.9%. Further, in the data set on Rattus norvegicus [5], 3 mg/kg produced 38% inhibition in vivo. Besides, testing at 10 mg/kg with Rattus norvegicus [7] gave an inhibition in vivo of 14.3%. Further, in data set [9], the IC50 was > 1 µM.
For the compound `CN(C)c1ccc(-c2c(Cl)ncn2-c2ccc(S(C)(=O)=O)cc2)cc1Cl`, the inhibition in data set [2] was 98.9%; in data set [3], 64.6%. In data set [8], this compound gave a half-life of 1.2 h. Besides, in the data set on Rattus norvegicus [4], the inhibition in vivo at 1 mg/kg was found to be 43%. In the data set on Rattus norvegicus [5], this compound yielded an inhibition in vivo at 3 mg/kg of 63.8%. For the same compound, testing at 10 mg/kg in the data set on Rattus norvegicus [7] gave an inhibition in vivo of 33.3%. This compound returned an IC50 in [9] of 1.9 µM.

The record behind these values is ChEMBL document CHEMBL1145864, “Synthesis and structure-activity relationship of a new series of COX-2 selective inhibitors: 1,5-diarylimidazoles” (J Med Chem, 2003).
